PMC4303305 (Biochemistry, 2014)
Like-named read-outs stand apart in the source and are kept apart here.

Experiments:
[1] = Size-exclusion FPLC retention of nitrophorins, mutants and ligand complexes; type: physicochemical, Rhodnius prolixus; details: under any conditions / at any pH
Summary of the method: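 Analytical run on Superdex75 at 4 °C in 100 mM sodium acetate, NaCl added to 220 mM total ionic strength. Protein at 1 mM was run at pH 5.0, 5.25, 5.5 and 5.75. Separately, protein from 1 to 0.025 mM was run at pH 5.0. Elution position compared with molecular weight standards.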

[2] = cited from earlier work
[3] = Stopped-flow kinetics of release of NO from the nitrophorins; type: binding, Rhodnius prolixus
Summary of the method: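 Stopped-flow measurement of NO release from NO-bound nitrophorins with native or M0-bearing N-termini. Dissociation Kd obtained at pH 5.0 and 7.5 in dilute solution, 5–10 μM protein in 100 mM sodium phosphate buffer.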

| factor by which having M0 present increased the Kd for the loss of NO ([3]; pH 5.0) | factor by which having M0 present increased the Kd for the loss of NO ([3]; pH 7.5) | Substance | dimer formation [1] | NO Kd (NO dissociation) ([2]; column pH 7.5, measured at pH 8.0 rather than pH 7.5 (footnote a)) | NO Kd (NO dissociation) ([2]; pH 5.0, ref 17) [s^–1] | NO Kd (NO dissociation) ([2]; pH 5.0, ref 29) [s^–1] | NO Kd (NO dissociation) ([2]; pH 7.5) [s^–1] |
| --- | --- | --- | --- | --- | --- | --- | --- |
| – | – | (M0)NP2: recombinant NP2 retaining M0 (N-terminus MDCST...) | do not form dimers | 0.12 ± 0.01 ^a s^–1 | 0.05 ± 0.01 | 0.049 ± 0.002 | 0.161 ± 0.005 |
| – | – | NP2(D1A): D1A mutant of NP2, no M0 present | – | – | – | 0.015 ± 0.005 | 0.089 ± 0.002 |
| 1.6 | 1.7 | NP2: nitrophorin 2 of Rhodnius prolixus; in b68 named without construct | – | – | – | – | – |
